Measurements taken from ChEMBL document CHEMBL5120933, “Direct-to-Biology Accelerates PROTAC Synthesis and the Evaluation of Linker Effects on Permeability and Degradation” (ACS Med Chem Lett, 2022).
pEC50, pIC50: −log10 of the molar value.

Columns and labels:
[1] = molecular target: Bromodomain-containing protein 4 (Homo sapiens) (UniProt O60885); test: Relative binding affinity to BRD4 (unknown origin)
HEK293 [2] = test: Cytotoxicity against human HEK293 cells assessed as inhibition of cell viability incubated for 30 mins in presence of CRBN-tracer by nanoBRET assay; format: functional, cell-based
[3] = molecular target: Protein cereblon/Bromodomain-containing protein 4 (Homo sapiens, UniProt O60885+Q96SW2); test: PROTAC activity at […]/BRD4 in human HEK293T cells assessed as degradation of BRD4 incubated for 24 hrs by HiBiT assay; format: cell-based
HEK293 [4] = test: Cytotoxicity against permeabilized HEK293 cells assessed as inhibition of cell viability incubated for 30 mins in presence of CRBN-tracer by nanoBRET assay; format: functional, cell-based, Homo sapiens
Method in brief: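 Transfected HEK293 cells (NanoLuc-CRBN plus DDB1), thawed from frozen into phenol-red-free Opti-MEM (500,000 cells/mL). Wells held CRBN-tracer (7.5 nL) and 11-pt 3-fold titrations (50 uM top assay concentration); 18 uL cells added, then 2 uL 0.5 mg/mL digitonin, 30 min at room temperature. NanoBRET substrate 1:166, no extracellular inhibitor; BRET luminescence at 450-480 nm and 610-LP.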

HEK293 [5] = test: Cytotoxicity against human HEK293 cells assessed as inhibition of cell viability at […] incubated for 30 mins by cell titer-glo assay relative to control; format: functional
HEK293 [6] = test: Cytotoxicity against human HEK293 cells assessed as inhibition of cell viability incubated for 24 hrs by cell titer-glo assay; conditions: HEK293, 24 h
HEK293 [7] = test: Cytotoxicity against human HEK293 cells assessed as inhibition of cell viability at 10 uM incubated for 30 mins by cell titer-glo assay relative to control; format: functional; conditions: HEK293, 0.5 h
HEK293 [8] = test: Cytotoxicity against human HEK293 cells assessed as inhibition of cell viability at 12 uM incubated for 30 mins by cell titer-glo assay relative to control; format: functional; conditions: HEK293, 0.5 h
[9] = Homo sapiens, HEK293, 0.5 h, read-out: Emax

Chain of Protein cereblon/Bromodomain-containing protein 4 (Q96SW2 whole entry, looked up, other chains not shown): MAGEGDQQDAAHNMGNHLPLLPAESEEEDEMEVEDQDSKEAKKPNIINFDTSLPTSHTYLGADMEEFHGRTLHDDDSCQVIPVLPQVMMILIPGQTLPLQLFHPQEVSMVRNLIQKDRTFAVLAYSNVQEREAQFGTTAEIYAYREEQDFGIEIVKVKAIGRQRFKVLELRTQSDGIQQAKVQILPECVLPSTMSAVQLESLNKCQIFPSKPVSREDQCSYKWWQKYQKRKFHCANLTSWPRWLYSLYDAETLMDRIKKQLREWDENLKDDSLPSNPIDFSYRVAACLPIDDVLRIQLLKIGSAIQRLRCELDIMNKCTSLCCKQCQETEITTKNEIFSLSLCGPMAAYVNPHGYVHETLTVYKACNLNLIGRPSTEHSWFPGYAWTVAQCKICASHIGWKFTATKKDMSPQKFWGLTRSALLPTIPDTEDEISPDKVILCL

| SMILES | relative binding affinity (RBA) [1] | DC50 [3] | pIC50 (HEK293 [2]; Homo sapiens, HEK293, 0.5 h) | pIC50 (HEK293 [4]; Homo sapiens, HEK293, 0.5 h) | Emax (HEK293 [5]; [9]) | pEC50 (HEK293 [6]) | further results |
| --- | --- | --- | --- | --- | --- | --- | --- |
| Cc1ccc(C(=O)ON2C(=O)CCC2=O)cc1N1CCC(=O)NC1=O |  | > 50000 nM | 4.65 | 5.22 | 9.24% | < 4.30 |  |
| Cc1sc2c(c1C)C(c1ccc(Cl)cc1)=N[C@@H](CC(=O)NCCCCNC(=O)COc1cccc3c1C(=O)N(C1CCC(=O)NC1=O)C3=O)c1nnc(C)n1-2 (stereo in doubt; form 1) |  |  |  | 7.05 |  |  | pIC50 (HEK293 [2]; hek293): 5.66; Emax at 10 µM (HEK293 [7]): 25.2% |
| Cc1ccc(C(=O)O)cc1N1CCC(=O)NC1=O |  | > 21700 nM | < 4.30 | 5.71 | 7.84% | < 4.30 |  |
| Cc1sc2c(c1C)C(c1ccc(Cl)cc1)=N[C@@H](CC(=O)NCCCCNC(=O)COc1cccc3c1C(=O)N(C1CCC(=O)NC1=O)C3=O)c1nnc(C)n1-2 (stereo in doubt; form 2) |  |  |  |  |  |  | pIC50 (HEK293 [2]; hek293): 6.03; pIC50 (HEK293 [4]; hek293): 7.25; Emax at 12 µM (HEK293 [8]): 21.7% |
| Cc1ccc(C(=O)NCCOCCN(C)C(=O)C[C@@H]2N=C(c3ccc(Cl)cc3)c3c(sc(C)c3C)-n3c(C)nnc32)cc1N1CCC(=O)NC1=O | 5 | 23 nM | 5.49 |  |  |  |  |
| Cc1sc2c(c1C)C(c1ccc(Cl)cc1)=N[C@@H](CC(=O)O)c1nnc(C)n1-2 |  | > 50000 nM | < 4.30 | < 4.30 |  | < 4.30 | Emax (HEK293 [5]; 0.5 h): 14.23% |
| Cc1ccc(C(=O)N(C)[C@H]2C[C@H](NC(=O)C[C@@H]3N=C(c4ccc(Cl)cc4)c4c(sc(C)c4C)-n4c(C)nnc43)C2)cc1N1CCC(=O)NC1=O | 6.4 | > 20000 nM | 5.68 |  |  |  |  |
| Cc1sc2c(c1C)C(c1ccc(Cl)cc1)=N[C@@H](CC(=O)ON1C(=O)CCC1=O)c1nnc(C)n1-2 |  | > 50000 nM | < 4.30 | < 4.30 | 5.26% | < 4.30 |  |

More lines, main results first:

| relative binding affinity (RBA) [1] | DC50 [3] | SMILES | pIC50 (HEK293 [2]; Homo sapiens, HEK293, 0.5 h) | pIC50 (HEK293 [4]; Homo sapiens, HEK293, 0.5 h) | Emax (HEK293 [5]; [9]) | pEC50 (HEK293 [6]) | further results |
| --- | --- | --- | --- | --- | --- | --- | --- |
| 0.9 | 88 nM | Cc1ccc(C(=O)N(C)CCN2CCN(C(=O)C[C@@H]3N=C(c4ccc(Cl)cc4)c4c(sc(C)c4C)-n4c(C)nnc43)CC2)cc1N1CCC(=O)NC1=O | 5.35 |  |  |  |  |
| 9.6 | 7100 nM | Cc1sc2c(c1C)C(c1ccc(Cl)cc1)=N[C@@H](CC(=O)N(C)CCOCCNC(=O)COc1cccc3c1C(=O)N(C1CCC(=O)NC1=O)C3=O)c1nnc(C)n1-2 (stereo not given in full) | 5.80 |  |  |  |  |
|  | > 50000 nM | O=C1CCC(=O)N1O | < 4.30 | < 4.30 | 10.8% | < 4.30 |  |
|  | > 50000 nM | O=C(O)COc1cccc2c1C(=O)N(C1CCC(=O)NC1=O)C2=O (stereo not given) | < 4.30 | 6.08 | 7.58% | < 4.30 |  |
| 25 | 110 nM | Cc1sc2c(c1C)C(c1ccc(Cl)cc1)=N[C@@H](CC(=O)N[C@H]1C[C@H](N(C)C(=O)COc3cccc4c3C(=O)N(C3CCC(=O)NC3=O)C4=O)C1)c1nnc(C)n1-2 (stereo not given in full) | 7.05 |  |  |  |  |
|  | > 50000 nM | O=C1CCC(N2C(=O)c3cccc(OCC(=O)ON4C(=O)CCC4=O)c3C2=O)C(=O)N1 (stereo not given) | 5.13 | 5.98 | 11.9% | < 4.30 |  |
| 0.9 | 20 nM | Cc1ccc(C(=O)N2CCC(Oc3cnc(N4CCN(C(=O)C[C@@H]5N=C(c6ccc(Cl)cc6)c6c(sc(C)c6C)-n6c(C)nnc65)CC4)nc3)CC2)cc1N1CCC(=O)NC1=O | 7.00 |  |  |  |  |
| 2.3 | 6 nM | Cc1sc2c(c1C)C(c1ccc(Cl)cc1)=N[C@@H](CC(=O)N1CCN(c3ncc(OC4CCN(C(=O)COc5cccc6c5C(=O)N(C5CCC(=O)NC5=O)C6=O)CC4)cn3)CC1)c1nnc(C)n1-2 (stereo not given in full) | 7.15 |  |  |  |  |
| 25 | 241 nM | Cc1sc2c(c1C)C(c1ccc(Cl)cc1)=N[C@@H](CC(=O)N1CCN(CCN(C)C(=O)COc3cccc4c3C(=O)N(C3CCC(=O)NC3=O)C4=O)CC1)c1nnc(C)n1-2 (stereo not given in full) | 7.15 |  |  |  |  |
